Source: PMC9586281 (Proceedings of the National Academy of Sciences of the …, 2022)

How the values were obtained:
[1] = biological target: T1, ΔN FOXP3 (T182-P431) (Homo sapiens, UniProt Q9BZS1); experiment: Fluorescence polarization analysis; format: binding; conditions: FPA, 50 nM FITC-labeled peptide, 1× PBS pH 8, 1-15 min room temperature
T1 sequence (Q9BZS1 182-431): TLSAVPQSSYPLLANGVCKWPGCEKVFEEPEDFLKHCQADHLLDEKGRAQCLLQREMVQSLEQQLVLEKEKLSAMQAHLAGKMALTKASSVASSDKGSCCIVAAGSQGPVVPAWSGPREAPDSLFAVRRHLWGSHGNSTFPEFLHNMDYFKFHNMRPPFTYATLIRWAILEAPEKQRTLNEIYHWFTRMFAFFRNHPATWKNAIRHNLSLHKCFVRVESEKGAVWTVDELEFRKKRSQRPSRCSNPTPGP
Outline: (§1)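 Solution-phase fluorescence polarization using recombinant truncated FOXP3 as the binding partner. Equilibrium binding constants were determined for stapled peptides and for their native unstapled peptide controls.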

[2] = biological target: T2, LZCC FOXP3 (T182-M337) (Homo sapiens, UniProt Q9BZS1); experiment: Fluorescence polarization analysis; format: binding; conditions: FPA, 50 nM FITC-labeled peptide, 1× PBS pH 8, 1-15 min room temperature
T2 sequence (Q9BZS1 182-336 limits assumed): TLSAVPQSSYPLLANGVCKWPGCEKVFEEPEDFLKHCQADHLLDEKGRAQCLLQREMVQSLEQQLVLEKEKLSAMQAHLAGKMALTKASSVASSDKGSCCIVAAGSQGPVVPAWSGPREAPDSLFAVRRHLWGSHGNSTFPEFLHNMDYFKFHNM
Outline: as §1

[3] = system: Treg cell-mediated suppression of Tcon cell proliferation; experiment: Ex vivo suppression assay; format: cell-based, mice; conditions: Treg cells pretreated with peptide, 72 h coculture with Tcon cells
[4] = required plasmid transfection for cellular introduction; cited from earlier work
[5] = system: FOXP3:NFAT; conditions: cited from earlier work

Row | KD, ΔN FOXP3 [1] | KD, LZCC FOXP3 [2] | Substance | Inhibition of Treg cell-mediated suppression of target proliferation [3] | Cell permeability [4] | Inhibition of FOXP3:NFAT [5]
1 | no binding | no binding | FOXP3(229-259): native, unstapled peptide control of hFOXP3 residues 229-259 (RAQCLLQREMVQSLEQQLVLEKEKLSAMQAH; UniProt Q9BZS1 229-259, looked up, fragment) | no ability to prevent Treg cell–mediated suppression of Tcon cell proliferation | – | –
2 | – | – | FOXP3 393–403: nonstructured peptide spanning a loop domain and the Wing1 region of the FKH domain of FOXP3 (KCFVRVESEKG; UniProt Q9BZS1 393-403, looked up, fragment) | – | not cell permeable | partially inhibit FOXP3:NFAT
